ChEMBL document CHEMBL4190374, “Structure-Function Evaluation of Imidazopyridine Derivatives Selective for δ-Subunit-Containing γ-Aminobutyric Acid Type A (GABAA) Receptors” (J Med Chem, 2018)

Tests used:
[1] = target: Gamma-aminobutyric acid receptor subunit alpha-4/beta-3 (Rattus norvegicus) (UniProt P28471+P63079); test: Displacement of [3H]EBOB from rat GABA-A receptor alpha4beta3 expressed in HEK293 cell membranes up to 10 uM after 90 mins by liquid scintillation counting analysis relative to control
Summary of the method: (§1)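 Crude membranes from HEK 293 cells transiently Ca-phosphate-transfected with rat subunit cDNAs, harvested at 48 h. Membranes (150-200 µg protein) incubated with 3 nM [3H]EBOB in 50 mM Tris/citrate pH 7.3 plus 0.2 M NaCl. Compound up to 10 µM, final DMSO 0.1%, no GABA, 90 min at 21 °C. Bound radioligand collected by GF/C filtration and counted by scintillation.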

[2] = target: Gamma-aminobutyric acid receptor subunit alpha-1/beta-3 (Rattus norvegicus, UniProt P62813+P63079); test: Modulation of rat […] GABA-A receptor alpha1beta3 expressed in HEK293 cells in presence of GABA by patch-clamp assay; format: cell-based
Summary of the method: (§2)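 Whole-cell patch clamp on eGFP-co-transfected HEK 293 cells expressing rat subunits, recorded 48 h post-transfection. KCl/KOH-based pipette solution, pH 7.2. Rising compound concentrations up to 10 µM co-applied with the receptor-specific GABA EC20. Peak currents fitted to a logistic function giving EC50, Hill coefficient and % modulation, mean ± S.E. of n experiments.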

[3] = target: T1, Gamma-aminobutyric acid receptor subunit alpha-4/beta-3/delta (Rattus norvegicus) (UniProt P18506+P28471+P63079); test: Displacement of [3H]EBOB from rat GABA-A receptor alpha4beta3delta expressed in HEK293 cell membranes up to 10 uM after 90 mins by liquid scintillation counting analysis relative to control; summary of the method: as §1
[4] = target: Gamma-aminobutyric acid receptor subunit alpha-6/beta-3/delta (Rattus norvegicus, UniProt P18506+P30191+P63079); test: (§3) Displacement of [3H]EBOB from rat GABA-A receptor alpha6beta3delta expressed in HEK293 cell membranes after 90 mins in presence of GABA by liquid scintillation counting analysis
[5] = target: Gamma-aminobutyric acid receptor subunit alpha-6/beta-3/delta (Rattus norvegicus) (UniProt P18506+P30191+P63079); test: as §3
[6] = target: Gamma-aminobutyric acid receptor subunit alpha-6/beta-3 (Rattus norvegicus, UniProt P30191+P63079); test: Displacement of [3H]EBOB from rat GABA-A receptor alpha6beta3 expressed in HEK293 cell membranes after 90 mins by liquid scintillation counting analysis; summary of the method: as §1
[7] = target: T2, Gamma-aminobutyric acid receptor subunit alpha-6/beta-3/gamma-2 (Rattus norvegicus, UniProt P18508+P30191+P63079); test: Modulation of rat […] GABA-A receptor alpha6beta3gamma2 expressed in HEK293 cells in presence of GABA by patch-clamp assay; format: cell-based
Summary of the method: (§4)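 Rat GABA-A subunits were transiently co-transfected with eGFP into HEK293 cells on coverslips. Fluorescent cells were recorded by whole-cell patch clamp 48 h later; bath pH 7.4, KCl/KOH pipette pH 7.2. Compound was applied at increasing concentrations up to 10 µM with the receptor-specific GABA EC20. Peak currents were fitted logistically for EC50, Hill and % modulation, as mean ± S.E.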

[8] = organism: Rattus norvegicus; test: Selectivity ratio of IC50 for rat GABA-A receptor alpha6beta2 expressed in HEK293 cells to IC50 for rat GABA-A receptor alpha6beta2delta expressed in HEK293 cells; format: cell-based
[9] = target: T1, Gamma-aminobutyric acid receptor subunit alpha-4/beta-3/delta (Rattus norvegicus); test: Modulation of rat […] GABA-A receptor alpha4beta3delta expressed in HEK293 cells up to 10 uM in presence of GABA by patch-clamp assay relative to control; format: cell-based; summary of the method: as §4
[10] = target: T1, Gamma-aminobutyric acid receptor subunit alpha-4/beta-3/delta (Rattus norvegicus); test: Agonist activity at rat […] GABA-A receptor alpha4beta3delta expressed in HEK293 cells assessed as ratio of I0 to GABA Imax at 10 uM in absence of GABA by patch-clamp assay; format: cell-based
Summary of the method: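 Whole-cell patch clamp on single fluorescent HEK 293 cells 48 h after transient co-transfection with rat subunit cDNAs plus eGFP. Extracellular solution 135 mM NaCl, 5.3 mM KCl, 2 mM CaCl2, 2 mM MgSO4, 10 mM HEPES pH 7.4, perfused 3 mL/min. Compound at 10 µM without GABA. Current expressed relative to 1 mM GABA at the same receptor (I0/Imax GABA), mean ± S.D. of n experiments.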

[11] = organism: Rattus norvegicus; test: Selectivity ratio of IC50 for rat GABA-A receptor alpha6beta2gamma2 expressed in HEK293 cells to IC50 for rat GABA-A receptor alpha6beta2delta expressed in HEK293 cells; format: cell-based
[12] = target: Gamma-aminobutyric acid receptor subunit alpha-4/beta-3/gamma-2 (Rattus norvegicus) (UniProt P18508+P28471+P63079); test: Displacement of [3H]EBOB from rat GABA-A receptor alpha4beta3gamma2 expressed in HEK293 cell membranes up to 10 uM after 90 mins by liquid scintillation counting analysis relative to control; summary of the method: as §1
[13] = target: T3, Gamma-aminobutyric acid receptor subunit alpha-6/beta-3 (Rattus norvegicus) (UniProt P30191+P63079); test: Displacement of [3H]EBOB from rat GABA-A receptor alpha6beta3 expressed in HEK293 cell membranes up to 10 uM after 90 mins by liquid scintillation counting analysis relative to control; summary of the method: as §1
[14] = target: T4, Gamma-aminobutyric acid receptor subunit alpha-6/beta-3/gamma-2 (Rattus norvegicus) (UniProt P18508+P30191+P63079); test: (§5) Displacement of [3H]EBOB from rat GABA-A receptor alpha6beta3gamma2 expressed in HEK293 cell membranes after 90 mins in presence of GABA by liquid scintillation counting analysis
[15] = target: T2, Gamma-aminobutyric acid receptor subunit alpha-6/beta-3/gamma-2; test: as §5
[16] = target: T3, Gamma-aminobutyric acid receptor subunit alpha-6/beta-3 (Rattus norvegicus); test: Modulation of rat […] GABA-A receptor alpha6beta3 expressed in HEK293 cells up to 10 uM in presence of GABA by patch-clamp assay relative to control; format: cell-based; summary of the method: as §4
[17] = target: T2, Gamma-aminobutyric acid receptor subunit alpha-6/beta-3/gamma-2; test: Displacement of [3H]EBOB from rat GABA-A receptor alpha6beta3gamma2 expressed in HEK293 cell membranes after 90 mins by liquid scintillation counting analysis; summary of the method: as §1
[18] = target: T4, Gamma-aminobutyric acid receptor subunit alpha-6/beta-3/gamma-2 (Rattus norvegicus); test: Displacement of [3H]EBOB from rat GABA-A receptor alpha6beta3gamma2 expressed in HEK293 cell membranes up to 10 uM after 90 mins by liquid scintillation counting analysis relative to control; summary of the method: as §1
[19] = target: Gamma-aminobutyric acid receptor subunit alpha-1/beta-3 (Rattus norvegicus) (UniProt P62813+P63079); test: Modulation of rat […] GABA-A receptor alpha1beta3 expressed in HEK293 cells up to 10 uM in presence of GABA by patch-clamp assay relative to control; format: cell-based; summary of the method: as §2
[20] = target: Gamma-aminobutyric acid receptor subunit alpha-6/beta-2/delta (Rattus norvegicus) (UniProt P18506+P30191+P63138); test: Displacement of [3H]EBOB from rat GABA-A receptor alpha6beta2delta expressed in HEK293 cell membranes up to 10 uM after 90 mins by liquid scintillation counting analysis relative to control; summary of the method: as §1
[21] = target: Gamma-aminobutyric acid receptor subunit alpha-1/beta-3/gamma-2 (Rattus norvegicus) (UniProt P18508+P62813+P63079); test: Modulation of rat […] GABA-A receptor alpha1beta3gamma2 expressed in HEK293 cells up to 10 uM in presence of GABA by patch-clamp assay relative to control; format: cell-based; summary of the method: as §4

T2 sequence (P18508 whole entry): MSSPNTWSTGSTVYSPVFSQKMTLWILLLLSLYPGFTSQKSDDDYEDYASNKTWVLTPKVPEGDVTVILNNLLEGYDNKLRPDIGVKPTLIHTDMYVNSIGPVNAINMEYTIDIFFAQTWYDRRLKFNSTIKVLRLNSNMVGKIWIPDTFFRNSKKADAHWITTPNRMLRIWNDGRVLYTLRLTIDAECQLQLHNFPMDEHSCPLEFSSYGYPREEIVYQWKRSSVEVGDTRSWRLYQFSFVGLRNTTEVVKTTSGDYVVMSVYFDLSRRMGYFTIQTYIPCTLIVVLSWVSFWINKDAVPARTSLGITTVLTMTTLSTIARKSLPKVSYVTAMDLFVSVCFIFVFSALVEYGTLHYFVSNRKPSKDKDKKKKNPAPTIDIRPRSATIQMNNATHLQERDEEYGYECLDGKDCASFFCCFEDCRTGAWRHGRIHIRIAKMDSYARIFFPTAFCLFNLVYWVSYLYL
T2 sequence (P30191 whole entry): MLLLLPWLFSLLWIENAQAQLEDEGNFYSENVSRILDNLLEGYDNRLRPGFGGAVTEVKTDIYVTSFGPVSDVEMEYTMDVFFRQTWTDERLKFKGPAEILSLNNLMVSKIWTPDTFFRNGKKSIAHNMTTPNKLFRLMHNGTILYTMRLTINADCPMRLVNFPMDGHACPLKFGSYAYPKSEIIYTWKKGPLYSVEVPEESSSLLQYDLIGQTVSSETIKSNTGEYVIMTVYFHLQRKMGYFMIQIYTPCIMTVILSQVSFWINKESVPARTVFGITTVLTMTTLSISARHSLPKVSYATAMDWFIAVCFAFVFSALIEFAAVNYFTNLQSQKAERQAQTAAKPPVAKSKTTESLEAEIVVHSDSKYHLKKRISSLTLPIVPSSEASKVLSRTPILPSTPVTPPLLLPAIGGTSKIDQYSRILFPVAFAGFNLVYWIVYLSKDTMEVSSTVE
T2 sequence (P63079 whole entry): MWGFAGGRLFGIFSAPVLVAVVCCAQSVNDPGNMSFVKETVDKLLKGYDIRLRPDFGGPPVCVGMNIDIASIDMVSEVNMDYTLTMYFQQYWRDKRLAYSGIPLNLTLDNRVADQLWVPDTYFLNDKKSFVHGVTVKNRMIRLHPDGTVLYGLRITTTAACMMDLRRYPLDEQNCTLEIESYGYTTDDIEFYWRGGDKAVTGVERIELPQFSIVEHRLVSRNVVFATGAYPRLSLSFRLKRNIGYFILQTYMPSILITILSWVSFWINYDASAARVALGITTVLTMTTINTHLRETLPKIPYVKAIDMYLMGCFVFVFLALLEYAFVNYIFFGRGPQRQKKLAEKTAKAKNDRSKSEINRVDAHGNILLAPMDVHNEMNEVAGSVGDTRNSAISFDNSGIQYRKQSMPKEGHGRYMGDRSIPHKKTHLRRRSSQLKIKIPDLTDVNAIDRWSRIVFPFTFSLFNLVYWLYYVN
Sequence of Gamma-aminobutyric acid receptor subunit alpha-1/beta-3 (P62813 whole entry): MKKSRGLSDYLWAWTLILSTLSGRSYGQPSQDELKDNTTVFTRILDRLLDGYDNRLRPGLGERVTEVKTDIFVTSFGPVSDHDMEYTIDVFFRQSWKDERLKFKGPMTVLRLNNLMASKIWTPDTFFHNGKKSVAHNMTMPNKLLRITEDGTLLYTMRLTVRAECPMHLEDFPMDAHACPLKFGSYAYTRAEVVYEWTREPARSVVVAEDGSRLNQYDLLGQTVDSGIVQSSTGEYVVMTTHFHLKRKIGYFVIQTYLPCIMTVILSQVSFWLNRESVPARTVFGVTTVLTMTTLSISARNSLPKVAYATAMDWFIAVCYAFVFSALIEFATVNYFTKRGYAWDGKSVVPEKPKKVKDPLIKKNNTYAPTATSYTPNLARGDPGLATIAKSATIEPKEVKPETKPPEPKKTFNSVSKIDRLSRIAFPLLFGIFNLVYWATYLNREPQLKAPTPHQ
Sequence of Gamma-aminobutyric acid receptor subunit alpha-1/beta-3 (P63079 whole entry): as the sequence (P63079 whole entry) above
Sequence of Gamma-aminobutyric acid receptor subunit alpha-6/beta-3 (P30191 whole entry): as the sequence (P30191 whole entry) above
Sequence of Gamma-aminobutyric acid receptor subunit alpha-6/beta-3 (P63079 whole entry): as the sequence (P63079 whole entry) above
Sequence of Gamma-aminobutyric acid receptor subunit alpha-6/beta-3/delta (P18506 whole entry): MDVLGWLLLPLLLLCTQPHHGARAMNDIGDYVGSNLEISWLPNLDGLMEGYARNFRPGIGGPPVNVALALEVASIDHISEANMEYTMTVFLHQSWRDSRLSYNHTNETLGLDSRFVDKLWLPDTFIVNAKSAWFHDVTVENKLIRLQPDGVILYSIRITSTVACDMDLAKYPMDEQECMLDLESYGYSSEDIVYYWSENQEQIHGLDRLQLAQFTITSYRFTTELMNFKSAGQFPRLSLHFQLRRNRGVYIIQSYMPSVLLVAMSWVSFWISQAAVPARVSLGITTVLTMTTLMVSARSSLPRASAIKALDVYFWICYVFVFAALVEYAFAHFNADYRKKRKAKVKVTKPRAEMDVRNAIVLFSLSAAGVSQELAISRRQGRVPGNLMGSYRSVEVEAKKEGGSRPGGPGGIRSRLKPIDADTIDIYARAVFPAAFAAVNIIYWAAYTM
Sequence of Gamma-aminobutyric acid receptor subunit alpha-6/beta-3/delta (P30191 whole entry): as the sequence (P30191 whole entry) above
Sequence of Gamma-aminobutyric acid receptor subunit alpha-6/beta-3/delta (P63079 whole entry): as the sequence (P63079 whole entry) above

Imax [1]: 80%
EC50 [2]: 100 nM
Imax [3]: 61%
IC50 [4]: 370 nM
Imax [5]: 88%
IC50 [6]: 790 nM
EC50 [7]: 870 nM
Activity [9]: 297%
Ratio [10]: 1.61
Imax [12]: 67%
Imax [13]: 90%
Imax [14]: 93%
IC50 [15]: 1090 nM
Activity [16]: 1140%
IC50 [17]: 930 nM
Imax [18]: 94%
Activity [19]: 35%
Imax [20]: 82%
Activity [21]: 139%
Structure (SMILES): O=C(Nc1c(-c2cccs2)nc2c(Br)cc(Br)cn12)c1ccc(Cl)cc1
Ratio IC50 [8]: 4
Ratio IC50 [11]: 7
